According to ChEMBL document CHEMBL4312015, “Design, synthesis and 3D-QSAR analysis of novel thiopyranopyrimidine derivatives as potential antitumor agents inhibiting A549 and Hela cancer cells” (Eur J Med Chem, 2020):
Active and inactive are the calls of the source. The calls are words filed in the database; no cut-off is given here.

Key:
[1] = system: A549; experiment: Antiproliferative activity against human A549 cells assessed as inhibition of cell growth after 72 hrs by MTT assay; type: functional, cell-based; conditions: A549, 72 h
Summary of the method: (§1)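 Cell lines from the Chinese Academy of Sciences cell collection, grown in 96-well plates with a range of compound concentrations for 72 h. Viability read by MTT, with AZD9291 as positive control. IC50 values are averages of three determinations per the methods section; table footnotes state an average of two separate determinations.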

[2] = target: T1, Epidermal growth factor receptor (Homo sapiens, UniProt P00533); experiment: Inhibition of wildtype EGFR (unknown origin) using biotin as substrate in presence of ATP by mobility shift assay based ELISA
[3] = system: A549; experiment: Induction of apoptosis in human A549 cells assessed as viable cells at 0.716 uM after 24 hrs by AnnexinV-FITC/propidium iodide staining based FACSCalibur flow cytometry analysis (reference value: 94.42 %); type: functional; conditions: A549, 24 h, read-out: Activity
[4] = target: Epidermal growth factor receptor (Homo sapiens, UniProt P00533, L858R/T790M); experiment: Inhibition of EGFR T790M/L858R double mutant (unknown origin) using biotin as substrate in presence of ATP by mobility shift assay based ELISA
[5] = system: A549; experiment: Cell cycle arrest in human A549 cells assessed as accumulation at G2/M phase at 0.716 uM after 24 hrs by propidium iodide staining based FACSCalibur flow cytometry analysis (reference value: 3.45 %); type: functional
Summary of the method: (§2)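 A549 cells seeded in 6-well plates for 24 h, then treated for 24 h; vehicle was 0.1% DMSO. Cells were harvested as single-cell suspensions, fixed in 70% ice-cold ethanol for 12 h, and stained with propidium iodide. DNA content was measured by flow cytometry. AZD9291 at 0.462 uM was included as reference.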

[6] = system: NCI-H1975; experiment: Antiproliferative activity against human NCI-H1975 cells harboring EGFR T790M/L858R double mutant assessed as inhibition of cell growth after 72 hrs by MTT assay; type: functional, cell-based; conditions: NCI-H1975, 72 h; summary of the method: as §1
[7] = system: A549; experiment: Induction of apoptosis in human A549 cells assessed as late apoptotic cells at 0.716 uM after 24 hrs by AnnexinV-FITC/propidium iodide staining based FACSCalibur flow cytometry analysis (reference value: 1.74 %); type: functional
[8] = system: HeLa; experiment: Antiproliferative activity against human HeLa cells assessed as inhibition of cell growth after 72 hrs by MTT assay; type: functional, cell-based; summary of the method: as §1
[9] = system: A549; experiment: Induction of apoptosis in human A549 cells assessed as necrotic cells at 0.716 uM after 24 hrs by AnnexinV-FITC/propidium iodide staining based FACSCalibur flow cytometry analysis (reference value: 0.33 %); type: functional
[10] = system: A549; experiment: Cell cycle arrest in human A549 cells assessed as accumulation at G0/G1 phase at 0.716 uM after 24 hrs by propidium iodide staining based FACSCalibur flow cytometry analysis (reference value: 74.31 %); type: functional; summary of the method: as §2
[11] = system: NCI-H1975; experiment: Antiproliferative activity human NCI-H1975 cells harboring EGFR T790M/L858R double mutant assessed as inhibition of cell growth at 10 uM after 72 hrs by MTT assay relative to control; type: functional; conditions: NCI-H1975, 72 h
Summary of the method: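 H1975 cells exposed to compound at a single 10 uM concentration. Growth inhibition rate read by MTT after 72 h in 96-well plates, with AZD9291 as positive control. Values are an average of two separate determinations.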

[12] = species: Homo sapiens; experiment: Selectivity ratio of IC50 for wildtype EGFR (unknown origin) to IC50 for EGFR T790M/L858R double mutant (unknown origin) by mobility shift assay based ELISA
[13] = system: A549; experiment: Induction of apoptosis in human A549 cells assessed as early apoptotic cells at 0.716 uM after 24 hrs by AnnexinV-FITC/propidium iodide staining based FACSCalibur flow cytometry analysis (reference value: 3.51 %); type: functional
[14] = system: A549; experiment: Cell cycle arrest in human A549 cells assessed as accumulation at S phase at 0.716 uM after 24 hrs by propidium iodide staining based FACSCalibur flow cytometry analysis (reference value: 22.24 %); type: functional; summary of the method: as §2
[15] = target: T1, Epidermal growth factor receptor; experiment: Inhibition of EFGR phosphorylation in human HeLa cells at 0.1 to 10 uM after 24 hrs by Western blot analysis; type: cell-based
Summary of the method: (§3)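 HeLa cells treated for 24 h with graded compound concentrations, with AZD9291 as positive control. Whole-cell lysates were made in RIPA buffer and protein measured by BCA. Equal protein was run on 10% SDS-PAGE, transferred to PVDF on ice, and probed for EGFR, p-EGFR and GAPDH.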

[16] = system: A549; experiment: Cell cycle arrest in human A549 cells assessed as accumulation at G0/G1 phase at 0.057 uM after 24 hrs by propidium iodide staining based FACSCalibur flow cytometry analysis (reference value: 74.31 %); type: functional; summary of the method: as §2
[17] = system: A549; experiment: Cell cycle arrest in human A549 cells assessed as accumulation at G2/M phase at 0.057 uM after 24 hrs by propidium iodide staining based FACSCalibur flow cytometry analysis (reference value: 3.45 %); type: functional; summary of the method: as §2
[18] = system: A549; experiment: Induction of apoptosis in human A549 cells assessed as necrotic cells at 0.057 uM after 24 hrs by AnnexinV-FITC/propidium iodide staining based FACSCalibur flow cytometry analysis (reference value: 0.33 %); type: functional
[19] = system: A549; experiment: Cell cycle arrest in human A549 cells assessed as accumulation at S phase at 0.057 uM after 24 hrs by propidium iodide staining based FACSCalibur flow cytometry analysis (reference value: 22.24 %); type: functional; summary of the method: as §2
[20] = system: A549; experiment: Induction of apoptosis in human A549 cells assessed as early apoptotic cells at 0.057 uM after 24 hrs by AnnexinV-FITC/propidium iodide staining based FACSCalibur flow cytometry analysis (reference value: 3.51 %); type: functional
[21] = system: HeLa; experiment: Inhibition of EFGR protein expression in human HeLa cells after 24 hrs by Western blot analysis; type: functional, cell-based; summary of the method: as §3
[22] = system: A549; experiment: Induction of apoptosis in human A549 cells assessed as viable cells at 0.057 uM after 24 hrs by AnnexinV-FITC/propidium iodide staining based FACSCalibur flow cytometry analysis (reference value: 94.42 %); type: functional; conditions: A549, 24 h, read-out: Activity
[23] = system: A549; experiment: Induction of apoptosis in human A549 cells assessed as late apoptotic cells at 0.057 uM after 24 hrs by AnnexinV-FITC/propidium iodide staining based FACSCalibur flow cytometry analysis (reference value: 1.74 %); type: functional

T1 sequence (P00533 whole entry): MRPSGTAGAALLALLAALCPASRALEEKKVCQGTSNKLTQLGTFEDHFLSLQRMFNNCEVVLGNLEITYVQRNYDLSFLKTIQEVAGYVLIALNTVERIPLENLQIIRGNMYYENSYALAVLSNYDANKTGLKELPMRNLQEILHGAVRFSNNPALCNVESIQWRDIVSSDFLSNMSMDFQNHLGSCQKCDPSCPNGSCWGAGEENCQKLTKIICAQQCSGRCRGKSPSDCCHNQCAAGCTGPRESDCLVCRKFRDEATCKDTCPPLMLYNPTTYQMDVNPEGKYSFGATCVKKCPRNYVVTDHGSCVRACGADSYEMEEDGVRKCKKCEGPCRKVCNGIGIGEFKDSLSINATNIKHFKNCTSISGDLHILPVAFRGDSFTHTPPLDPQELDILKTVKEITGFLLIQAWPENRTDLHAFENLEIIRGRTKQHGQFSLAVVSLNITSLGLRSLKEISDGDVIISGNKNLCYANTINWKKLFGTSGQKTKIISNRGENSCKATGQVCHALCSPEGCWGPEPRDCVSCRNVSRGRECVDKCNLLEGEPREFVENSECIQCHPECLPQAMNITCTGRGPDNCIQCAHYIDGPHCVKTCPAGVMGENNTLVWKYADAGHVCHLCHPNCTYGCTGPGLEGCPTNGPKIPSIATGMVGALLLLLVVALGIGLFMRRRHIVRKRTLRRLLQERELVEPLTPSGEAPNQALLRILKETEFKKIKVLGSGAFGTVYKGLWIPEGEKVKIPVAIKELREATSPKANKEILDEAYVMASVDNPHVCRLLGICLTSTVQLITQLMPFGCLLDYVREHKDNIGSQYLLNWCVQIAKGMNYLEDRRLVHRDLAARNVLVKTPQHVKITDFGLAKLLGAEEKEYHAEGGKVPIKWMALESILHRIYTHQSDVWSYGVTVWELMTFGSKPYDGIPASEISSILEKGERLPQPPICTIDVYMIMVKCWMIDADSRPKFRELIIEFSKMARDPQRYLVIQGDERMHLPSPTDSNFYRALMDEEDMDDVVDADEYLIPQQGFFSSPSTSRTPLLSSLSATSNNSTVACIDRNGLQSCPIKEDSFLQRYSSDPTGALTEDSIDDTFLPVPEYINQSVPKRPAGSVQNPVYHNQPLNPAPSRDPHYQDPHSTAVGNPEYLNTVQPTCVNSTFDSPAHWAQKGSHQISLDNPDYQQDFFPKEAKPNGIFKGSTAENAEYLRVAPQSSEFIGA
Epidermal growth factor receptor (Homo sapiens, UniProt P00533, L858R/T790M), sequence (P00533 25-1210 T790M/L858R limits assumed): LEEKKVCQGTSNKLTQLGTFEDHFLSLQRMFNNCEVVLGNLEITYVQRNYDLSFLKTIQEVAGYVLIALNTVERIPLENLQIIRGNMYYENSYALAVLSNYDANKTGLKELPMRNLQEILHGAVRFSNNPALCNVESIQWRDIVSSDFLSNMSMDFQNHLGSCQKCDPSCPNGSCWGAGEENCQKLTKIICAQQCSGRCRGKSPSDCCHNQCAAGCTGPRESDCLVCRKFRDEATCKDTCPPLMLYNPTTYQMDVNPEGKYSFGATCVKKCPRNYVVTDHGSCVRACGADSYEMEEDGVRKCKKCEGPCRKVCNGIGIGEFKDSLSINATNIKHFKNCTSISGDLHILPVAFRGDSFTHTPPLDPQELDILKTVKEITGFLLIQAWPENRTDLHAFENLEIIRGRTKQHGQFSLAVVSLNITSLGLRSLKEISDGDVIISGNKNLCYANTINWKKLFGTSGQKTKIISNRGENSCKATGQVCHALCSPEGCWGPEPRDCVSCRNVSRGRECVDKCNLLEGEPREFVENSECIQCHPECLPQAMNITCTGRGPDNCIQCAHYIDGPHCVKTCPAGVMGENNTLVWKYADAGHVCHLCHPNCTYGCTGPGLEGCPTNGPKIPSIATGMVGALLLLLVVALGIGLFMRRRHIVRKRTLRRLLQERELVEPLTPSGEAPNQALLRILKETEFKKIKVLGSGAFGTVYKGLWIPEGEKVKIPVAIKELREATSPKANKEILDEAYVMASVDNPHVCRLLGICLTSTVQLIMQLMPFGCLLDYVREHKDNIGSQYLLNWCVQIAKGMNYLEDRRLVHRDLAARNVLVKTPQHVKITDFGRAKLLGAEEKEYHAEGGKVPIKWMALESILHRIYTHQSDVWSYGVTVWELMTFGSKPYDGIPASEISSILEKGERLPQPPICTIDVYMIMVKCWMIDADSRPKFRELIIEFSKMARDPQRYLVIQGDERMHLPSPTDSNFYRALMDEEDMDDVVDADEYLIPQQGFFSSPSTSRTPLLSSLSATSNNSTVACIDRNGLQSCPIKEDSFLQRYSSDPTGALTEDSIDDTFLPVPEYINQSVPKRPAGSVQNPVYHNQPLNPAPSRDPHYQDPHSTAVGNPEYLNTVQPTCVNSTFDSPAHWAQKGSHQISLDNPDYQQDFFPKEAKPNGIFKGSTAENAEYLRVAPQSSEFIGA

## C=C(Cl)C(=O)Nc1cc(Nc2nc3c(c(-c4cn(C)c5ccccc45)n2)CSCC3)c(OC)cc1N(C)CCN(C)C
[1]
  IC50: 716 nM
[2]
  IC50: 570 nM
[3]
  viability at 0.716 µM: 85.9%
[4]
  IC50: 31 nM
[5]
  Activity: 12.35%
[6]
  IC50: 4210 nM
[7]
  Activity: 5.99%
[8]; read-out: IC50
  IC50: 1000 nM
[8]; read-out: pIC50 (converted)
  IC50: 1000 nM
[9]
  Activity: 0.6%
[10]
  Activity: 60.51%
[11]
  inhibition at 10 µM: 99.6%
[12]
  Ratio IC50: 18.4
[13]
  Activity: 7.56%
[14]
  Activity: 27.14%

## CCC/C=C\C(=O)Nc1cc(Nc2nc3c(c(-c4cn(C)c5ccccc45)n2)CS(=O)(=O)CC3)c(OC)cc1N(C)CCN(C)C
[15]
  inhibition: inactive
[1]
  IC50: 57 nM
[2]
  IC50: > 2000 nM
[16]
  Activity: 69.17%
[4]
  IC50: 16 nM
[17]
  Activity: 10.63%
[6]
  IC50: 916 nM
[18]
  Activity: 0.08%
[8]; read-out: IC50
  IC50: 104 nM
[8]; read-out: pIC50 (converted)
  IC50: 104 nM
[19]
  Activity: 20.2%
[20]
  Activity: 5.87%
[21]
  inhibition: Dose-dependent effect
[22]
  viability at 0.057 µM: 88.1%
[23]
  Activity: 5.92%
[11]
  inhibition at 10 µM: 99.5%
[12]
  Ratio IC50: > 125
